The target in experiment [1] is Vasopressin V1a receptor (Rattus norvegicus) (UniProt P30560). The experiment is described as follows: Pressor activity against V1a receptor in Wistar rat.
The next experiment addresses T1, Oxytocin receptor (Rattus norvegicus, UniProt P70536).
T1 sequence (P70536 whole entry): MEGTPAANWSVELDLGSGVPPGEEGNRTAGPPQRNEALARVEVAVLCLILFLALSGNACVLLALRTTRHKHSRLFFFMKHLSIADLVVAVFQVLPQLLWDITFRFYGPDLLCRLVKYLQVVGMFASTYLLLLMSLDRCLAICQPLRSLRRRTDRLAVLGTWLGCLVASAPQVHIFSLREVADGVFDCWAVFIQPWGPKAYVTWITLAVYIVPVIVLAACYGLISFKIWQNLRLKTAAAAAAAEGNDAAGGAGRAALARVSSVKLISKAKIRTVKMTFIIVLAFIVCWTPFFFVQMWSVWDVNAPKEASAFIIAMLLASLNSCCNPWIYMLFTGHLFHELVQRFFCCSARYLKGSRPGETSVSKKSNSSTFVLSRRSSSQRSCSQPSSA
The experiment can be described thus: (§1) Uterotonic activity against OT receptor in Wistar rat in absence of magnesium. In kind it is functional. In short, it runs like this:
(§2)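 Isolated uterus from female Wistar rats estrogenized 48 h beforehand, tested in vitro without magnesium ions. Synthetic oxytocin served as standard. Dose-response curves from single administrations or cumulative dosing without washing. Values are means of three to five separate experiments.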

The species named for experiment [2] is Rattus norvegicus. The experiment is described as follows: Antidiuretic activity against V2 receptor in Wistar rat at antidiuresis half life of 60 min. It counts as functional, Urine.
For experiment [3], the species on record is Rattus norvegicus. The experiment is described as follows: Antidiuretic activity against V2 receptor in Wistar rat at antidiuresis half life of 200 min. It counts as functional, Urine.
For experiment [4], the target named is T2, Oxytocin receptor (Rattus norvegicus) (UniProt P70536).
T2 sequence (whole entry): T1 sequence (P70536 whole entry)
The description is as §1. It counts as functional. A digest of the protocol:
as §2

Sequence of Vasopressin V1a receptor (Rattus norvegicus) (P30560 whole entry, looked up): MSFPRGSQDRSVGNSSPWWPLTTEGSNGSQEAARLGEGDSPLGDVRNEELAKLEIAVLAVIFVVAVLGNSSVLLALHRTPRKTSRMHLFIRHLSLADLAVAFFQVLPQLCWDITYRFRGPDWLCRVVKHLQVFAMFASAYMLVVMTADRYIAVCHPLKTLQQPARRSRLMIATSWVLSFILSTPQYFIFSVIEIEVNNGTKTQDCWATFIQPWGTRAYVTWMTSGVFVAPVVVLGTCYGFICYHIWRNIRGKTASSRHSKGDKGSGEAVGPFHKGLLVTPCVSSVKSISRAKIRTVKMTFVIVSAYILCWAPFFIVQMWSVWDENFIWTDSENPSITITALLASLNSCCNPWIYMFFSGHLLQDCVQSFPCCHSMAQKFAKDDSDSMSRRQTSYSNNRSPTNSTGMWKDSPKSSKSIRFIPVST

In the case of `CC(C)[C@@H]1NC(=O)[C@H](C)N(Cc2ccccc2)C(=O)[C@H](Cc2ccc(O)cc2)NC(=O)[C@H](N)CSSC[C@H](C(=O)N2CCC[C@H]2C(=O)N[C@@H](CCCN=C(N)N)C(=O)NCC(N)=O)NC(=O)[C@H](CC(N)=O)NC1=O`, the pressor activity in experiment [1] is 0 IU/mg.
Usually pA2 stands for a measure of antagonist potency on a negative log scale. A low value points to lower antagonist potency. Compound `NC(=O)CC[C@@H]1NC(=O)[C@H](Cc2ccccc2)NC(=O)[C@H](Cc2ccc(O)cc2)NC(=O)[C@@](N)(CO)CSSC[C@@H](C(=O)N2CCC[C@H]2C(=O)N[C@@H](CCCN=C(N)N)C(=O)NCC(N)=O)NC(=O)[C@H](CC(N)=O)NC1=O` [listing 1 of 2 here] had a pA2 on Oxytocin receptor of 6.4.
Turning to `CC(C)[C@@H]1NC(=O)[C@H](C)N(Cc2ccccc2)C(=O)[C@H](Cc2ccc(O)cc2)NC(=O)[C@@H](N)CSSC[C@@H](C(=O)N2CCC[C@H]2C(=O)N[C@@H](CCCN=C(N)N)C(=O)NCC(N)=O)NC(=O)[C@H](CC(N)=O)NC1=O`, in the experiment filed under Rattus norvegicus [2], the Activity is <0.04 IU/mg.
In the case of `NC(=O)CC[C@@H]1NC(=O)[C@H](Cc2ccccc2)NC(=O)[C@H](Cc2ccc(O)cc2)NC(=O)[C@@](N)(CO)CSSC[C@@H](C(=O)N2CCC[C@H]2C(=O)N[C@@H](CCCN=C(N)N)C(=O)NCC(N)=O)NC(=O)[C@H](CC(N)=O)NC1=O` [listing 2 of 2 here], the Activity in the experiment listed under Rattus norvegicus [2] is 4.5 IU/mg; in the experiment filed under Rattus norvegicus [3], 22.5 IU/mg.
As for `CC(C)[C@@H]1NC(=O)[C@H](C)N(Cc2ccccc2)C(=O)[C@H](Cc2ccc(O)cc2)NC(=O)CCSSC[C@H](C(=O)N2CCC[C@H]2C(=O)N[C@@H](CCCN=C(N)N)C(=O)NCC(N)=O)NC(=O)[C@H](CC(N)=O)NC1=O`, the pressor activity in experiment [1] was 0 IU/mg.
Same read-out and setting: the same measure for `CC(C)C[C@H](NC(=O)[C@@H]1CCCN1C(=O)[C@H]1CSSCCC(=O)N2CCN(C(=O)[C@@H]2Cc2ccccc2)[C@@H](Cc2ccccc2)C(=O)N[C@@H](CCC(N)=O)C(=O)N[C@@H](CC(N)=O)C(=O)N1)C(=O)NCC(N)=O`: 0 IU/mg.
Regarding `CC(C)C[C@H](NC(=O)[C@@H]1CCCN1C(=O)[C@@H]1CSSC2(CCCCC2)CC(=O)N2CCN(C(=O)[C@@H]2Cc2ccccc2)[C@@H](Cc2ccccc2)C(=O)N[C@@H](CCC(N)=O)C(=O)N[C@@H](CC(N)=O)C(=O)N1)C(=O)NCC(N)=O` [listing 1 of 2 here], the Activity in the experiment filed under Rattus norvegicus [2] is recorded as <0.04 IU/mg.
Regarding `CC(C)[C@@H]1NC(=O)[C@H](C)N(Cc2ccccc2)C(=O)[C@H](Cc2ccc(O)cc2)NC(=O)CCSSC[C@@H](C(=O)N2CCC[C@H]2C(=O)N[C@@H](CCCN=C(N)N)C(=O)NCC(N)=O)NC(=O)[C@H](CC(N)=O)NC1=O`, the Activity in the experiment listed under Rattus norvegicus [2] is reported as <0.04 IU/mg.
Consider `CC(C)[C@@H]1NC(=O)[C@H](C)N(Cc2ccccc2)C(=O)[C@H](Cc2ccc(O)cc2)NC(=O)CC2(CCCCC2)SSC[C@H](C(=O)N2CCC[C@H]2C(=O)N[C@@H](CCCN=C(N)N)C(=O)NCC(N)=O)NC(=O)[C@H](CC(N)=O)NC1=O`, for which the Activity in experiment [4] stood at 0 IU/mg. For the same compound, the pressor activity in experiment [1] was found to be 0 IU/mg.
Turning to `CC(C)[C@@H]1NC(=O)[C@H](C)N(Cc2ccccc2)C(=O)[C@H](Cc2ccc(O)cc2)NC(=O)CC2(CCCCC2)SSC[C@@H](C(=O)N2CCC[C@H]2C(=O)N[C@@H](CCCN=C(N)N)C(=O)NCC(N)=O)NC(=O)[C@H](CC(N)=O)NC1=O`, the Activity in the experiment filed under Rattus norvegicus [2] is on record as <0.04 IU/mg.
Take `CC(C)C[C@H](NC(=O)[C@@H]1CCCN1C(=O)[C@H]1CSSC[C@@H](N)C(=O)N2CCN(C(=O)[C@@H]2Cc2ccccc2)[C@@H](Cc2ccccc2)C(=O)N[C@@H](CCC(N)=O)C(=O)N[C@@H](CC(N)=O)C(=O)N1)C(=O)NCC(N)=O`: the pressor activity in experiment [1] was found to be 0 IU/mg.
As to `CC(C)C[C@H](NC(=O)[C@@H]1CCCN1C(=O)[C@@H]1CSSC[C@H](N)C(=O)N2CCN(C(=O)[C@@H]2Cc2ccccc2)[C@@H](Cc2ccccc2)C(=O)N[C@@H](CCC(N)=O)C(=O)N[C@@H](CC(N)=O)C(=O)N1)C(=O)NCC(N)=O` [listing 1 of 2 here], in the experiment filed under Rattus norvegicus [2], the Activity is on record as <0.04 IU/mg.
In turn, `CC(C)C[C@H](NC(=O)[C@@H]1CCCN1C(=O)[C@@H]1CSSCCC(=O)N2CCN(C(=O)[C@@H]2Cc2ccccc2)[C@@H](Cc2ccccc2)C(=O)N[C@@H](CCC(N)=O)C(=O)N[C@@H](CC(N)=O)C(=O)N1)C(=O)NCC(N)=O` [listing 1 of 2 here] returned a pA2 on Oxytocin receptor of 6.5.
As to `CC(C)C[C@H](NC(=O)[C@@H]1CCCN1C(=O)[C@@H]1CSSC[C@H](N)C(=O)N2CCN(C(=O)[C@@H]2Cc2ccccc2)[C@@H](Cc2ccccc2)C(=O)N[C@@H](CCC(N)=O)C(=O)N[C@@H](CC(N)=O)C(=O)N1)C(=O)NCC(N)=O` [listing 2 of 2 here], the pA2 at Oxytocin receptor came out at 6.82.
With `CC(C)C[C@H](NC(=O)[C@@H]1CCCN1C(=O)[C@H]1CSSC2(CCCCC2)CC(=O)N2CCN(C(=O)[C@@H]2Cc2ccccc2)[C@@H](Cc2ccccc2)C(=O)N[C@@H](CCC(N)=O)C(=O)N[C@@H](CC(N)=O)C(=O)N1)C(=O)NCC(N)=O`, the pressor activity in experiment [1] came out at 0 IU/mg.
Take `CC(C)C[C@H](NC(=O)[C@@H]1CCCN1C(=O)[C@@H]1CSSC2(CCCCC2)CC(=O)N2CCN(C(=O)[C@@H]2Cc2ccccc2)[C@@H](Cc2ccccc2)C(=O)N[C@@H](CCC(N)=O)C(=O)N[C@@H](CC(N)=O)C(=O)N1)C(=O)NCC(N)=O` [listing 2 of 2 here]: the pA2 at Oxytocin receptor worked out at 6.72.
In the case of `CC(C)C[C@H](NC(=O)[C@@H]1CCCN1C(=O)[C@@H]1CSSCCC(=O)N2CCN(C(=O)[C@@H]2Cc2ccccc2)[C@@H](Cc2ccccc2)C(=O)N[C@@H](CCC(N)=O)C(=O)N[C@@H](CC(N)=O)C(=O)N1)C(=O)NCC(N)=O` [listing 2 of 2 here], the Activity in the experiment listed under Rattus norvegicus [2] is recorded as <0.04 IU/mg.
Take `NC(=O)CC[C@@H]1NC(=O)[C@H](Cc2ccccc2)NC(=O)[C@H](Cc2ccc(O)cc2)NC(=O)[C@@](N)(CO)CSSC[C@H](C(=O)N2CCC[C@H]2C(=O)N[C@@H](CCCN=C(N)N)C(=O)NCC(N)=O)NC(=O)[C@H](CC(N)=O)NC1=O`: the pressor activity in experiment [1] worked out at 0.18 IU/mg.

(Values after ChEMBL document CHEMBL1139009, “Analogues of neurohypophyseal hormones, oxytocin and arginine vasopressin, conformationally restricted in the N-terminal part of the molecule” (J Med Chem, 2006).)
